Reference: ChEMBL document CHEMBL4431340, “Pyridyl-alanine as a Hydrophilic, Aromatic Element in Peptide Structural Optimization” (J Med Chem, 2016)
Calls of active or inactive are those of the source. The rule behind the calls is not given here. Non-standard residues stand in square brackets, D forms with d. Residues, ends and D or L forms follow the SMILES beside them. 3Pal = N[C@@H](Cc1cccnc1)C(=O)O; Aib = CC(C)(N)C(=O)O

Assays:
Rattus norvegicus [1] = test: Antihypoglycemic activity in lean Wistar rat assessed as prevention of insulin-induced glucose reduction at 15 nmol/kg, ip after 60 mins by glucometer; type: functional, organism-based
Method in brief: (§1)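 Lean rats received a fixed insulin dose chosen to induce hypoglycemia, together with peptide or vehicle. Blood glucose was followed for 60 min after administration. Groups were compared by one-way ANOVA with Dunnett's test against the insulin group, with P < 0.05 taken as significant.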

Rattus norvegicus [2] = test: Antihypoglycemic activity in lean Wistar rat assessed as prevention of insulin-induced glucose reduction at 15 nmol/kg, ip after 30 mins by glucometer; type: functional, organism-based; method in brief: as §1
Rattus norvegicus [3] = test: Hyperglycemic activity in lean Wistar rat assessed as elevation of plasma glucose levels at 10 nmol/kg, ip after 120 mins in absence of insulin by glucometer; type: functional, organism-based
[4] = Aqueous solubility of the compound in PBS assessed as precipitate formation at pH 7 after 1 hr; conditions: buffer, pH 7, 1 h
[5] = Aqueous solubility of the compound in PBS at 1 to 10 mg/ml assessed as precipitate formation at pH 7 at 4 degC after 7 days; type: physicochemical; conditions: buffer, pH 7, 168 h
[6] = target: Glucagon receptor (Homo sapiens) (UniProt P47871); test: Activation of glucagon receptor (unknown origin) transfected in HEK293 cells co-transfected with luciferase reporter gene linked CRE element assessed as compound EC50 preincubated in PBS buffer for 4 weeks at elevated temperature and pH 7 followed by protein addition measured after 5 hrs in presence of luclite substrate by liquid scintillation counting relative to control; type: functional, cell-based
Method in brief: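 Analog incubated at 2.0 mg/mL in 50 mM sodium phosphate, 150 mM NaCl at pH 7 (also pH 5, 6), 37 °C, stirred at 200 rpm for 1 and 4 weeks. T=0 reference kept at -45 °C. […] Cells exposed to serial dilutions for 5 h at 37 °C, then LucLite luminescence read. Reported as percent change in EC50.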

Sus scrofa = test: Antihypoglycemic activity in diabetic Yucatan pig assessed as prevention of insulin detemir-induced blood glucose reduction at 10 nmol/kg, sc administered 240 mins post insulin detemir challenge measured during compound dosing by glucometer

Chain of Glucagon receptor (Homo sapiens) (P47871 whole entry): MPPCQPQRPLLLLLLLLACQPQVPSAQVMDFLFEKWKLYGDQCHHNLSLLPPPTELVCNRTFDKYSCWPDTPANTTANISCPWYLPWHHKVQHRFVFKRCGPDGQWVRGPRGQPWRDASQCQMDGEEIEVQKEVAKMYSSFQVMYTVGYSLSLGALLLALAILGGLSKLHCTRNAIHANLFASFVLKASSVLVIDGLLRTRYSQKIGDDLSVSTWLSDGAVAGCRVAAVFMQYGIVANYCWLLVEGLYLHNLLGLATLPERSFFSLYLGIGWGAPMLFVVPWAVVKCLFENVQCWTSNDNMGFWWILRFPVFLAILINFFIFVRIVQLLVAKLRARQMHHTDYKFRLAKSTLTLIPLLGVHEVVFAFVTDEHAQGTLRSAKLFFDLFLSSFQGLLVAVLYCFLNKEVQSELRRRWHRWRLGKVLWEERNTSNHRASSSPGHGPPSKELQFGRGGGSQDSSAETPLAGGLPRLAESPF

Compound	solubility [4] [mg/mL]	solubility [5]	other results
GLUCAGON			Activity (Rattus norvegicus [1]): Active; Activity (Rattus norvegicus [2]): inactive; Activity (Rattus norvegicus [3]): Active
CSCC[C@H](NC(=O)[C@H](CC(C)C)NC(=O)[C@H](Cc1c[nH]c2ccccc12)NC(=O)[C@H](CCC(N)=O)NC(=O)[C@@H](NC(=O)[C@H](Cc1ccccc1)NC(=O)[C@H](CC(=O)O)NC(=O)[C@H](CCC(N)=O)NC(=O)[C@H](C)NC(=O)[C@H](CCCNC(=N)N)NC(=O)[C@H](CCCNC(=N)N)NC(=O)C(C)(C)NC(=O)[C@H](CC(=O)O)NC(=O)[C@H](CC(C)C)NC(=O)[C@H](Cc1ccncc1)NC(=O)[C@H](CCCCN)NC(=O)[C@H](CO)NC(=O)[C@H](Cc1ccc(O)cc1)NC(=O)[C@H](CC(=O)O)NC(=O)[C@H](CO)NC(=O)[C@@H](NC(=O)[C@H](Cc1ccccc1)NC(=O)[C@@H](NC(=O)CNC(=O)[C@H](CCC(N)=O)NC(=O)[C@H](CO)NC(=O)[C@@H](N)Cc1cnc[nH]1)[C@@H](C)O)[C@@H](C)O)C(C)C)C(=O)N[C@@H](CC(N)=O)C(=O)N[C@H](C(=O)O)[C@@H](C)O	> 1		
CSCC[C@H](NC(=O)[C@H](CC(C)C)NC(=O)[C@H](Cc1c[nH]c2ccccc12)NC(=O)[C@H](CCC(N)=O)NC(=O)[C@@H](NC(=O)[C@H](Cc1ccccc1)NC(=O)[C@H](CC(=O)O)NC(=O)[C@H](CCC(N)=O)NC(=O)[C@H](C)NC(=O)[C@H](CCCNC(=N)N)NC(=O)[C@H](CCCNC(=N)N)NC(=O)C(C)(C)NC(=O)[C@H](CC(=O)O)NC(=O)[C@H](CC(C)C)NC(=O)[C@H](Cc1ccncc1)NC(=O)[C@H](CCCCN)NC(=O)[C@H](CO)NC(=O)[C@H](Cc1ccncc1)NC(=O)[C@H](CC(=O)O)NC(=O)[C@H](CO)NC(=O)[C@@H](NC(=O)[C@H](Cc1ccncc1)NC(=O)[C@@H](NC(=O)CNC(=O)[C@H](CCC(N)=O)NC(=O)[C@H](CO)NC(=O)[C@@H](N)Cc1cnc[nH]1)[C@@H](C)O)[C@@H](C)O)C(C)C)C(=O)N[C@@H](CC(N)=O)C(=O)N[C@H](C(=O)O)[C@@H](C)O	> 15	Soluble	
CSCC[C@H](NC(=O)[C@H](CC(C)C)NC(=O)[C@H](Cc1c[nH]c2ccccc12)NC(=O)[C@H](CCC(N)=O)NC(=O)[C@@H](NC(=O)[C@H](Cc1ccccc1)NC(=O)[C@H](CC(=O)O)NC(=O)[C@H](CCC(N)=O)NC(=O)[C@H](C)NC(=O)[C@H](CCCNC(=N)N)NC(=O)[C@H](CCCNC(=N)N)NC(=O)C(C)(C)NC(=O)[C@H](CC(=O)O)NC(=O)[C@H](CC(C)C)NC(=O)[C@H](Cc1cccnc1)NC(=O)[C@H](CCCCN)NC(=O)[C@H](CO)NC(=O)[C@H](Cc1cccnc1)NC(=O)[C@H](CC(=O)O)NC(=O)[C@H](CO)NC(=O)[C@@H](NC(=O)[C@H](Cc1cccnc1)NC(=O)[C@@H](NC(=O)CNC(=O)[C@H](CCC(N)=O)NC(=O)[C@H](CO)NC(=O)[C@@H](N)Cc1cnc[nH]1)[C@@H](C)O)[C@@H](C)O)C(C)C)C(=O)N[C@@H](CC(N)=O)C(=O)N[C@H](C(=O)O)[C@@H](C)O	> 15	Soluble	Activity [6]: 82%; Activity (Rattus norvegicus [1]): Active; Activity (Rattus norvegicus [2]): inactive; Activity (Rattus norvegicus [3]): Active; Activity (Sus scrofa): Active
CSCC[C@H](NC(=O)[C@H](CC(C)C)NC(=O)[C@H](Cc1c[nH]c2ccccc12)NC(=O)[C@H](CCC(N)=O)NC(=O)[C@@H](NC(=O)[C@H](Cc1ccccc1)NC(=O)[C@H](CC(=O)O)NC(=O)[C@H](CCC(N)=O)NC(=O)[C@H](C)NC(=O)[C@H](CCCNC(=N)N)NC(=O)[C@H](CCCNC(=N)N)NC(=O)C(C)(C)NC(=O)[C@H](CC(=O)O)NC(=O)[C@H](CC(C)C)NC(=O)[C@H](Cc1ccncc1)NC(=O)[C@H](CCCCN)NC(=O)[C@H](CO)NC(=O)[C@H](Cc1ccncc1)NC(=O)[C@H](CC(=O)O)NC(=O)[C@H](CO)NC(=O)[C@@H](NC(=O)[C@H](Cc1ccccc1)NC(=O)[C@@H](NC(=O)CNC(=O)[C@H](CCC(N)=O)NC(=O)[C@H](CO)NC(=O)[C@@H](N)Cc1cnc[nH]1)[C@@H](C)O)[C@@H](C)O)C(C)C)C(=O)N[C@@H](CC(N)=O)C(=O)N[C@H](C(=O)O)[C@@H](C)O	> 15	Soluble	
CSCC[C@H](NC(=O)[C@H](CC(C)C)NC(=O)[C@H](Cc1c[nH]c2ccccc12)NC(=O)[C@H](CCC(N)=O)NC(=O)[C@@H](NC(=O)[C@H](Cc1ccccc1)NC(=O)[C@H](CC(=O)O)NC(=O)[C@H](CCC(N)=O)NC(=O)[C@H](C)NC(=O)[C@H](CCCNC(=N)N)NC(=O)[C@H](CCCNC(=N)N)NC(=O)C(C)(C)NC(=O)[C@H](CC(=O)O)NC(=O)[C@H](CC(C)C)NC(=O)[C@H](Cc1ccc(O)cc1)NC(=O)[C@H](CCCCN)NC(=O)[C@H](CO)NC(=O)[C@H](Cc1cccnc1)NC(=O)[C@H](CC(=O)O)NC(=O)[C@H](CO)NC(=O)[C@@H](NC(=O)[C@H](Cc1ccccc1)NC(=O)[C@@H](NC(=O)CNC(=O)[C@H](CCC(N)=O)NC(=O)[C@H](CO)NC(=O)[C@@H](N)Cc1cnc[nH]1)[C@@H](C)O)[C@@H](C)O)C(C)C)C(=O)N[C@@H](CC(N)=O)C(=O)N[C@H](C(=O)O)[C@@H](C)O	> 1		

Second part, led by results:

solubility [4] [mg/mL]	solubility [5]	Compound	other results
> 1		CSCC[C@H](NC(=O)[C@H](CC(C)C)NC(=O)[C@H](Cc1c[nH]c2ccccc12)NC(=O)[C@H](CCC(N)=O)NC(=O)[C@@H](NC(=O)[C@H](Cc1ccccc1)NC(=O)[C@H](CC(=O)O)NC(=O)[C@H](CCC(N)=O)NC(=O)[C@H](C)NC(=O)[C@H](CCCNC(=N)N)NC(=O)[C@H](CCCNC(=N)N)NC(=O)C(C)(C)NC(=O)[C@H](CC(=O)O)NC(=O)[C@H](CC(C)C)NC(=O)[C@H](Cc1cccnc1)NC(=O)[C@H](CCCCN)NC(=O)[C@H](CO)NC(=O)[C@H](Cc1ccc(O)cc1)NC(=O)[C@H](CC(=O)O)NC(=O)[C@H](CO)NC(=O)[C@@H](NC(=O)[C@H](Cc1ccccc1)NC(=O)[C@@H](NC(=O)CNC(=O)[C@H](CCC(N)=O)NC(=O)[C@H](CO)NC(=O)[C@@H](N)Cc1cnc[nH]1)[C@@H](C)O)[C@@H](C)O)C(C)C)C(=O)N[C@@H](CC(N)=O)C(=O)N[C@H](C(=O)O)[C@@H](C)O	
> 15		CSCC[C@H](NC(=O)[C@H](CC(C)C)NC(=O)[C@H](Cc1c[nH]c2ccccc12)NC(=O)[C@H](CCC(N)=O)NC(=O)[C@@H](NC(=O)[C@H](Cc1ccccc1)NC(=O)[C@H](CC(=O)O)NC(=O)[C@H](CCC(N)=O)NC(=O)[C@H](C)NC(=O)[C@H](CCCNC(=N)N)NC(=O)[C@H](CCCNC(=N)N)NC(=O)C(C)(C)NC(=O)[C@H](CC(=O)O)NC(=O)[C@H](CC(C)C)NC(=O)[C@H](Cc1cccnc1)NC(=O)[C@H](CCCCN)NC(=O)[C@H](CO)NC(=O)[C@H](Cc1cccnc1)NC(=O)[C@H](CC(=O)O)NC(=O)[C@H](CO)NC(=O)[C@@H](NC(=O)[C@H](Cc1ccccc1)NC(=O)[C@@H](NC(=O)CNC(=O)[C@H](CCC(N)=O)NC(=O)[C@H](CO)NC(=O)[C@@H](N)Cc1cnc[nH]1)[C@@H](C)O)[C@@H](C)O)C(C)C)C(=O)N[C@@H](CC(N)=O)C(=O)N[C@H](C(=O)O)[C@@H](C)O	
> 1		CSCC[C@H](NC(=O)[C@H](CC(C)C)NC(=O)[C@H](Cc1c[nH]c2ccccc12)NC(=O)[C@H](CCC(N)=O)NC(=O)[C@@H](NC(=O)[C@H](Cc1ccccc1)NC(=O)[C@H](CC(=O)O)NC(=O)[C@H](CCC(N)=O)NC(=O)[C@H](C)NC(=O)[C@H](CCCNC(=N)N)NC(=O)[C@H](CCCNC(=N)N)NC(=O)C(C)(C)NC(=O)[C@H](CC(=O)O)NC(=O)[C@H](CC(C)C)NC(=O)[C@H](Cc1ccc(O)cc1)NC(=O)[C@H](CCCCN)NC(=O)[C@H](CO)NC(=O)[C@H](Cc1ccc(O)cc1)NC(=O)[C@H](CC(=O)O)NC(=O)[C@H](CO)NC(=O)[C@@H](NC(=O)[C@H](Cc1cccnc1)NC(=O)[C@@H](NC(=O)CNC(=O)[C@H](CCC(N)=O)NC(=O)[C@H](CO)NC(=O)[C@@H](N)Cc1cnc[nH]1)[C@@H](C)O)[C@@H](C)O)C(C)C)C(=O)N[C@@H](CC(N)=O)C(=O)N[C@H](C(=O)O)[C@@H](C)O	
> 15	Soluble	CSCC[C@H](NC(=O)[C@H](CC(C)C)NC(=O)[C@H](Cc1c[nH]c2ccccc12)NC(=O)[C@H](CCC(N)=O)NC(=O)[C@@H](NC(=O)[C@H](Cc1cccnc1)NC(=O)[C@H](CC(=O)O)NC(=O)[C@H](CCC(N)=O)NC(=O)[C@H](C)NC(=O)[C@H](CCCNC(=N)N)NC(=O)[C@H](CCCNC(=N)N)NC(=O)C(C)(C)NC(=O)[C@H](CC(=O)O)NC(=O)[C@H](CC(C)C)NC(=O)[C@H](Cc1cccnc1)NC(=O)[C@H](CCCCN)NC(=O)[C@H](CO)NC(=O)[C@H](Cc1cccnc1)NC(=O)[C@H](CC(=O)O)NC(=O)[C@H](CO)NC(=O)[C@@H](NC(=O)[C@H](Cc1cccnc1)NC(=O)[C@@H](NC(=O)CNC(=O)[C@H](CCC(N)=O)NC(=O)[C@H](CO)NC(=O)[C@@H](N)Cc1cnc[nH]1)[C@@H](C)O)[C@@H](C)O)C(C)C)C(=O)N[C@@H](CC(N)=O)C(=O)N[C@H](C(=O)O)[C@@H](C)O (H-HSQGT[3Pal]TSD[3Pal]SK[3Pal]LD[Aib]RRAQD[3Pal]VQWLMNT-OH)	
